# The source made the active and inactive calls.
# Legend:
# [1] = test system: Aorta; assay: Vasodilatory activity in Wistar rat endothelium-denuded thoracic aorta assessed as reduction in phenylephrine-induced contraction; assay type: functional, tissue-based
# How it was run: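 Endothelium-denuded aortic strips equilibrated 120 min, contracted with L-phenylephrine (1 μM), then given cumulative concentrations of vasodilator. EC50 is the mean ± SEM of at least three experiments.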
# [2] = test system: Aorta; assay: Vasodilatory activity in Wistar rat endothelium-denuded thoracic aorta assessed as reduction in phenylephrine-induced contraction in presence 1 uM sGC inhibitor ODQ; assay type: functional, tissue-based
# How it was run: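 Denuded aortic strips equilibrated 120 min, with ODQ 1 μM added to the bath 5 min before L-phenylephrine (1 μM) contraction. Cumulative vasodilator concentrations then added. EC50 is the mean ± SEM of at least three experiments, in a separate series.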
# [3] = test system: Plasmodium berghei; assay: Antiplasmodial activity against Plasmodium berghei ANKA infected in C57BL/6 mouse assessed as reduction in paresitemia at 1.4 umol, ip qd for 5 days measured after 5 days by giemsa staining based microscpic analysis; assay type: functional, organism-based
# How it was run: (§1)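 C57BL/6 mice infected with P. berghei ANKA and treated from day 5 of infection at 5–15% parasitemia, before neurological signs. Dosing 1.4 μmol ip once daily for 5 days; parasitemia checked every 24 h. Value given as % of pre-treatment parasitemia (set as 100%), read 24 h after the first dose or 24 h after the fifth.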
# [4] = test system: Plasmodium berghei; assay: Antiplasmodial activity against Plasmodium berghei ANKA infected in C57BL/6 mouse assessed as reduction in paresitemia at 1.4 umol, ip qd for 5 days measured after 24 hrs by giemsa staining based microscpic analysis; assay type: functional; how it was run: as §1
# [5] = test system: Plasmodium berghei; assay: Antiplasmodial activity against Plasmodium berghei ANKA early trophozoite stage by parasite LDH assay; assay type: functional, organism-based
# [6] = test system: Plasmodium berghei; assay: Antimalarial activity against Plasmodium berghei ANKA infected in C57BL/6 mouse experimental cerebral model assessed as mouse survival rate at 57 mg/kg, ip qd for 5 days; assay type: functional
# How it was run: (§2)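 P. berghei ANKA-infected mice left to develop clinical cerebral signs, then treated once hypothermic (rectal temperature 30–36 °C); parasitemia checked but not a treatment criterion. Read-out is survival, compared by log-rank test; 24 h survival also recorded. […] only the subgroup treated above 32 °C body temperature.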
# [7] = test system: Plasmodium berghei; assay: Antimalarial activity against Plasmodium berghei ANKA infected in C57BL/6 mouse experimental cerebral model assessed as mouse survival rate at 57 mg/kg, ip qd for 5 days measured after 24 hrs; assay type: functional; how it was run: as §2
# [8] = test system: Plasmodium berghei; assay: Antimalarial activity against Plasmodium berghei ANKA infected in C57BL/6 mouse experimental cerebral model with body temperature >32 deg C assessed as mouse survival rate at 57 mg/kg, ip qd for 5 days; assay type: functional; how it was run: as §2
# [9] = test system: Plasmodium berghei; assay: Antimalarial activity against Plasmodium berghei ANKA infected in C57BL/6 mouse experimental cerebral model assessed as mouse survival rate at 25 mg/kg, ip qd for 5 days measured after 24 hrs; assay type: functional; how it was run: as §2
# [10] = test system: Plasmodium berghei; assay: Antimalarial activity against Plasmodium berghei ANKA infected in C57BL/6 mouse experimental cerebral model with body temperature >32 deg C assessed as mouse survival rate at 25 mg/kg, ip qd for 5 days; assay type: functional; how it was run: as §2
# [11] = test system: Plasmodium berghei; assay: Antimalarial activity against Plasmodium berghei ANKA infected in C57BL/6 mouse experimental cerebral model assessed as mouse survival rate at 25 mg/kg, ip qd for 5 days; assay type: functional; how it was run: as §2
SMILES,EC50 [1],EC50 [2],Activity [3],inhibition (INH) [4],IC50 [5],Activity [6],Activity [7],Activity [1],Activity [8],Activity [9],Activity [10],Activity [11]
C[C@H]1[C@@H](OCCN(C)Cc2no[n+]([O-])c2S(=O)(=O)c2ccccc2)O[C@@H]2O[C@@]3(C)CC[C@H]4[C@H](C)CC[C@@H]1[C@@]24OO3,410 nM,30000 nM,Active,95%,14 nM,,,,,,,
C[C@H]1[C@@H](OC(=O)CCC(=O)OCO/N=[N+](\[O-])N2CCCC2)O[C@@H]2O[C@@]3(C)CC[C@H]4[C@H](C)CC[C@@H]1[C@@]24OO3,3.6 nM,140 nM,Active,95%,15 nM,,,,,,,
C[C@H]1[C@@H](OCCN(C)Cc2no[n+]([O-])c2C(N)=O)O[C@@H]2O[C@@]3(C)CC[C@H]4[C@H](C)CC[C@@H]1[C@@]24OO3,1400 nM,12000 nM,Active,95%,16 nM,51.6%,77%,Dose-dependent effect,63.6%,,,
CO[C@H]1O[C@@H]2O[C@@]3(C)CC[C@H]4[C@H](C)CC[C@@H]([C@H]1C)[C@@]24OO3 [ARTEMETHER],,,,,3 nM,,,,,48%,33.3%,27.5%
C[C@H]1[C@H](OC(=O)CCC(=O)O)O[C@@H]2O[C@@]3(C)CC[C@H]4[C@H](C)CC[C@@H]1[C@@]24OO3 [SODIUM ARESUNATE],,,,,16 nM,,,,,,,
C[C@H]1[C@@H](OCCN(C)Cc2no[n+]([O-])c2C#N)O[C@@H]2O[C@@]3(C)CC[C@H]4[C@H](C)CC[C@@H]1[C@@]24OO3,23 nM,250 nM,Active,85%,18 nM,,,,,,,
